Converted amounts (≈) assume the structure as drawn.
Assays:
[1] = test system: Mycobacterium tuberculosis; test: Antimycobacterial activity against Mycobacterium tuberculosis H37Rv after 6 days by microdilution resazurin assay; assay type: functional; conditions: 144 h
Summary of the method: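 M. tuberculosis H37Rv inoculum grown in Dubos medium with 10% ADC. Twofold dilutions in Dubos broth, 500 to 0.9 µg/mL, with DMSO and isoniazid controls. Incubated 6 days at 37 °C, then 0.01% resazurin added for 24 h more. Read by colour change (blue to pink) and OD 530–630 nm. MIC95 (>95% growth inhibition) derived by curve fitting.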

[2] = test system: Mycolicibacterium smegmatis; test: Antimycobacterial activity against Mycobacterium smegmatis mc2155 after 48 hrs by microdilution resazurin assay; assay type: functional; conditions: str. MC2 155, 48 h
Summary of the method: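 Inoculum of M. smegmatis mc²155 grown in Dubos medium + 10% ADC; twofold serial dilutions in Dubos broth, 500 to 0.9 µg/mL. DMSO and isoniazid controls. 48 h at 37 °C, then 0.01% resazurin added, further 24 h. Growth is read as blue-to-pink change plus OD 530–630 nm.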

With `CC1(C)CCc2c(c(Br)cc3oc4ccccc4c23)O1` the MIC95 [1] was greater than 500 µg/mL and the MIC95 [2] was greater than 500 µg/mL.
In the case of `CC(=O)c1ccc2oc3ccc(O)cc3c2c1`, the MIC95 [1] is reported as 8 µg/mL (≈ 35.4 µM) and the MIC95 [2] is reported as greater than 500 µg/mL.
`O=C(c1ccc(O)cc1)c1ccc(O)cc1` showed an MIC95 [1] of 125 µg/mL (≈ 584 µM) and an MIC95 [2] of 62 µg/mL (≈ 289 µM).
In the case of `CC1(C)C=Cc2cc3oc4ccccc4c3cc2O1`, the MIC95 [1] is reported as 35 µg/mL (≈ 140 µM) and the MIC95 [2] is reported as 20 µg/mL (≈ 79.9 µM).
`CC1(C)CCc2cc(Cc3ccccc3)ccc2O1` showed an MIC95 [1] of 30 µg/mL (≈ 119 µM) and an MIC95 [2] greater than 500 µg/mL.
`CC1(C)C=Cc2cc(C(O)c3cccnc3)ccc2O1` (stereo unspecified) gave an MIC95 [1] of 62 µg/mL (≈ 232 µM) and an MIC95 [2] of 62 µg/mL (≈ 232 µM).
`CC1(C)C=Cc2cc(C(O)c3ccccc3)ccc2O1` (stereo unspecified) was tested, and the MIC95 [1] was 20 µg/mL (≈ 75.1 µM) and the MIC95 [2] was 20 µg/mL (≈ 75.1 µM).
`CC1(C)C=Cc2cc(C(=O)c3ccc(O)cc3)ccc2O1` showed an MIC95 [1] of 62 µg/mL (≈ 221 µM) and an MIC95 [2] of 32 µg/mL (≈ 114 µM).
In the case of `CC(=O)c1cc2oc3ccccc3c2c2c1OC(C)(C)CC2`, the MIC95 [1] is reported as greater than 500 µg/mL and the MIC95 [2] is reported as greater than 500 µg/mL.
Molecule `CC1(C)C=Cc2cc(C(=O)c3ccccc3)ccc2O1` has an MIC95 [1] of 40 µg/mL (≈ 151 µM) and an MIC95 [2] of 20 µg/mL (≈ 75.7 µM).
Molecule `C#CC(C)(C)Oc1ccc2oc3ccc(C(C)=O)cc3c2c1` has an MIC95 [1] greater than 100 µg/mL and an MIC95 [2] greater than 100 µg/mL.
For `NNC(=O)c1ccncc1` [ISONIAZID], the MIC95 [1] was 0.1 µg/mL (≈ 0.729 µM) and the MIC95 [2] was 12 µg/mL (≈ 87.5 µM).
Molecule `C#CC(C)(C)Oc1ccc(Oc2ccccc2)cc1` has an MIC95 [1] greater than 100 µg/mL and an MIC95 [2] greater than 100 µg/mL.
With `CC(=O)c1cc2oc3ccccc3c2c2c1OC(C(C)C)C2` (stereo unspecified) the MIC95 [1] was greater than 500 µg/mL and the MIC95 [2] was greater than 500 µg/mL.
Molecule `CC1(C)C=Cc2cc(-c3ccccc3)ccc2O1` has an MIC95 [1] greater than 500 µg/mL and an MIC95 [2] greater than 500 µg/mL.
`CC1(C)C=Cc2cc(Oc3ccccc3)ccc2O1` was tested, and the MIC95 [1] was greater than 500 µg/mL and the MIC95 [2] was 70 µg/mL (≈ 277 µM).
Work on `CC(=O)c1ccc2oc3ccc4c(c3c2c1)C=CC(C)(C)O4` yielded an MIC95 [1] greater than 500 µg/mL and an MIC95 [2] greater than 500 µg/mL.
`CC1(C)C=Cc2cc3oc4ccccc4c3c(Br)c2O1` showed an MIC95 [1] of 30 µg/mL (≈ 91.1 µM) and an MIC95 [2] of 120 µg/mL (≈ 365 µM).
Work on `CC1(C)CCc2cc(C(=O)c3ccccc3)ccc2O1` yielded an MIC95 [1] of 30 µg/mL (≈ 113 µM) and an MIC95 [2] of 50 µg/mL (≈ 188 µM).
In the case of `CC(=O)c1ccc2oc3ccc(C(C)=O)cc3c2c1`, the MIC95 [1] is reported as 10 µg/mL (≈ 39.6 µM) and the MIC95 [2] is reported as 5 µg/mL (≈ 19.8 µM).
`CC1(C)C=Cc2c(ccc3oc4c(c23)CCCC4)O1` showed an MIC95 [1] of 120 µg/mL (≈ 472 µM) and an MIC95 [2] greater than 500 µg/mL.
Work on `C#CC(C)(C)Oc1ccc2oc3c(c2c1)CCCC3` yielded an MIC95 [1] greater than 100 µg/mL and an MIC95 [2] greater than 100 µg/mL.
With `CC1(C)CCc2cc3oc4ccccc4c3cc2O1` the MIC95 [1] was greater than 500 µg/mL and the MIC95 [2] was 40 µg/mL (≈ 159 µM).
`Oc1ccc2oc3ccccc3c2c1` showed an MIC95 [1] of 25 µg/mL (≈ 136 µM).
With `CC1(C)CCc2cc(C(=O)c3ccccc3)c(O)cc2O1` the MIC95 [1] was 62 µg/mL (≈ 220 µM) and the MIC95 [2] was 4 µg/mL (≈ 14.2 µM).
Work on `CC1(C)CCc2c(ccc3oc4ccccc4c23)O1` yielded an MIC95 [1] of 10 µg/mL (≈ 39.6 µM) and an MIC95 [2] of 10 µg/mL (≈ 39.6 µM).
Molecule `C#CC(C)(C)Oc1cccc(-c2ccccc2)c1` has an MIC95 [1] greater than 100 µg/mL and an MIC95 [2] greater than 100 µg/mL.
`CC1(C)C=Cc2c(ccc3oc4ccccc4c23)O1` gave an MIC95 [1] of 10 µg/mL (≈ 40 µM) and an MIC95 [2] of 10 µg/mL (≈ 40 µM).
`Oc1ccc2oc3ccc(O)cc3c2c1` gave an MIC95 [1] of 15 µg/mL (≈ 74.9 µM) and an MIC95 [2] of 15 µg/mL (≈ 74.9 µM).
`Oc1ccc2oc3c(c2c1)CCCC3` gave an MIC95 [1] of 500 µg/mL (≈ 2660 µM) and an MIC95 [2] of 31 µg/mL (≈ 165 µM).
Work on `C#CC(C)(C)Oc1ccc(-c2ccccc2)cc1` yielded an MIC95 [1] greater than 100 µg/mL and an MIC95 [2] greater than 100 µg/mL.

— ChEMBL document CHEMBL1139091, “Synthesis and antimycobacterial evaluation of benzofurobenzopyran analogues” (2007)
